Gli-Sufu block: antagonists of Gli-Sufu signaling. hit rate 0.74% among 340,000. Sufu-KO-LIGHT fibroblasts, Gli luciferase reporter luminescence. inhibition, % at 5 µM;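 active = inhibition above about 55%, limit read from the data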;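 note: 0% = DMSO-treated cells and 100% = wells with medium but no cells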
NR2E3 ag-1: activates human NR2E3 receptor; inhibition of corepressor binding, % at 3.98 µM; CHO-S Gal4-NCOR/VP16-NR2E3 two-hybrid, luciferase; Q9Y5X4; hit rate 0.35% among 360,000;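 active = inhibition above the mean of all tested compounds plus 3 SD, cut at about 70% in these data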;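 note: 0% = DMSO with NR2E3 transfected cells and 100% = cells lacking NR2E3 construct; higher means lower luciferase signal from less NR2E3 corepressor binding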
Target sequence (Q9Y5X4 whole entry, looked up, the tested form may be a part): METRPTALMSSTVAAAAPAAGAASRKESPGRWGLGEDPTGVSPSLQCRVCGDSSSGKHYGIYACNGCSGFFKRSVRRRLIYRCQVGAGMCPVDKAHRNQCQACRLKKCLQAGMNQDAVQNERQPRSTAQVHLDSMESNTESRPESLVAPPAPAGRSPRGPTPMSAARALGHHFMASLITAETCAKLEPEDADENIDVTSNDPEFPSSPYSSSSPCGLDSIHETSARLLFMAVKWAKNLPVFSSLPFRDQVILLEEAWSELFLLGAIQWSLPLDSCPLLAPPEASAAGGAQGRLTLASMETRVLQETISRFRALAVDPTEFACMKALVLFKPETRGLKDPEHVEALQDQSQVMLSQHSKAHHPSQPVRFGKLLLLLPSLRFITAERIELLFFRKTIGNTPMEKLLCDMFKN
NR2E3 ag-2: activates human photoreceptor nuclear receptor NR2E3. Q9Y5X4. AID 2300. hit rate 0.12% among 320,000. GST-NR2E3/biotin-RetCOR TR-FRET, 1536-well. inhibition of corepressor binding, % at 4.78 µM;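 active = percent inhibition above the cutoff of mean plus 3 SD of all tested compounds, set per screening campaign, cut at about 20% in these data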;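 note: 0% = DMSO wells and 100% = biotin wells as full block of FRET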
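System: GST-NR2E3 and biotin-RetCOR proteins; probe or stimulus: 7 nM biotin-RetCOR; doses: compound at 4.8 µM, single dose; schedule: Compound–protein incubation for 5 h at 4 °C; detection: time-resolved FRET; read-out: percent inhibition; controls: biotin wells as high control, 0.6% DMSO wells as low control; format: 1536-well plates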
697 NFkB inh: lowers PMA/ionomycin-induced NF-kB signal in 697 B cells | 697 B-cell NF-kB luciferase reporter, 16 h | inhibition, % at 4 µM | hit rate 0.33% among 330,000 | AID 435022; in the data active = inhibition above about 35%
GalR3 antag: antagonists of human GalR3; O60755; HEK293 GalR3-CNG cAMP membrane potential fluorescence; galR3 body fused to GalR1 C-terminus; inhibition, % at 3 µM; hit rate 0.44% among 360,000;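 active = inhibition above the screen-wide average plus 3 SD, cut at about 13% in these data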;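 note: forskolin and galanin both at EC90 stimulate the cells; cAMP rise reported by CNG channel membrane potential dye signal; 0% = forskolin plus galanin with DMSO and 100% = forskolin alone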
Jurkat NFkB inh: inhibitors of the PMA/ionomycin-induced NF-kB reporter in Jurkat cells | PMA/ionomycin-induced NF-kB luciferase reporter, luminescence | hit rate 0.53% among 330,000 | AID 435003 | inhibition, % at 4 µM; in the data active = inhibition above about 50%
Jurkat NFkB conf: lowers PMA/ionomycin-induced NF-kB signal in Jurkat cells; shares compounds with Jurkat NFkB inh; Jurkat NF-kB luciferase, 16 h; inhibition, % at 4 µM; hit rate 27% among 2,700; AID 435020;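 active = inhibition reaching about 45% at 4 µM in either replicate, limit read from the data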;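 note: plate controls were PMA/ionomycin stimulated DMSO wells for no effect and unstimulated DMSO wells for full effect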
* marks the source's active call; other numbers are inactive results; · = not tested or not shown. Only some compounds are listed: those with a hit (about 1.8% of all), similar ones and a draw of the others.

SMILES	Gli-Sufu block	NR2E3 ag-1	NR2E3 ag-2	697 NFkB inh	GalR3 antag	Jurkat NFkB inh	Jurkat NFkB conf
CCOc1cc(C#N)c(NC(=O)c2cccnc2)cc1OCC	-1	-53	4	-32	3	62*	52*
CC(=NCCc1c(C)[nH]c2ccc(OC(F)(F)F)cc12)C1=C(O)CC(c2ccccc2)CC1=O (configuration not stated)	-3	-43	-2	-64	-4	57*	7
Cc1ccc(/C=N/NC(=O)C2COc3ccccc3O2)s1 (configuration not stated)	1	-30	0	8	1	59*	48*
Cc1ccc(C(=O)c2cc([N+](=O)[O-])ccc2N2CCCCC2)cc1	48	11	0	32	-2	56*	53*
CC(C)Nc1ccc(C(CC(N)=O)NC(=O)c2ccc(Br)cc2)cc1[N+](=O)[O-] (configuration not stated)	-5	-10	1	-3	0	59*	45
COc1ccc(Nc2nc(N)c(C(=O)c3ccc(F)cc3)s2)cc1	1	21	-1	-21	-2	23	·
Cc1cc(NC(=O)Cc2c(C)[nH]c3ccccc23)ccc1Oc1cccnc1	·	·	·	·	-7	·	·
COc1cc(C(=O)N/N=C/c2cc([N+](=O)[O-])cs2)cc(OC)c1OC	21	-2	-2	-17	-3	67*	42
O=C(Nc1ccc(OC(F)(F)F)cc1)c1ccc2ccccc2n1	-1	-49	2	-31	-4	10	·
N/C(=N\OC(=O)c1ccc(Br)cc1)c1ccccc1	-71	-50	2	-178	-6	-163	-103
O=C(Nc1ccc2nsnc2c1)c1ccc2c(c1)OCO2	-86	-107	-1	-159	·	-166	-72
Fc1cccc(F)c1CSc1nc2ccccc2[nH]1	-126	-111	-6	-187	1	-170	-136
CN1/C(=C/C=C(/C#N)C(N)=O)C(C)(C)c2ccccc21	7	-113	-1	-86	-5	61*	10
O=C(NCc1cccnc1)c1ccc(COc2ccccc2Br)o1	7	-3	1	1	-5	72*	-5
O=C(/C=C\c1ccco1)Nc1cc([N+](=O)[O-])ccc1F	23	-22	-1	-31	-10	68*	17
COc1ccc(C(=O)N(Cc2ccccc2)Cc2cc3cc4c(cc3[nH]c2=O)OCCO4)cc1	-4	4	1	-32	-6	55*	12
COc1ccc(-c2nn3c(-c4ccccc4)nnc3s2)cc1	-24	-30	-1	-3	-5	8	·
Cc1cc(N2CCN(c3cccc(C(F)(F)F)c3)CC2)n2ncnc2n1	-2	-7	-3	-25	0	21	·
O=C(CCCC(=O)c1ccc(O)cc1)c1ccc(O)cc1	-74	-94	0	-223	6	-163	-91
COC(=O)CSc1nc2cc(OC)ccc2cc1C#N	4	-196	-2	-137	0	-166	-94
CC(C)Oc1ccccc1C1CC(=O)Nc2cc3c(cc21)OCO3 (configuration not stated)	54	23	-1	7	-11	76*	53*
CCOc1cccc(-c2nnc3n2N=C(c2cc(OC)ccc2OC)CS3)c1	-1	1	0	-64	5	53*	48*
COC(=O)c1cc2c(c3c4ccccc4n(S(=O)(=O)c4ccc(OC)cc4)c13)C(=O)N(C)C2	·	·	·	·	-7	·	·
O=C(NCc1ccc2c(c1)OCO2)c1cc([N+](=O)[O-])ccc1N1CCCCC1	28	-38	-1	-54	-4	65*	30
Cc1nc2c(oc3ccc(Cl)cc32)c(=O)[nH]1	-1	-29	-2	2	-4	-8	·
SMILES	Gli-Sufu block	NR2E3 ag-1	NR2E3 ag-2	697 NFkB inh	GalR3 antag	Jurkat NFkB inh	Jurkat NFkB conf
Cc1ccc2nc(NC(=O)c3ccc4c(c3)OCO4)sc2c1	-101	-116	-7	-230	-11	-152	-135
NNC(=O)c1cc2c(ccc3ccccc32)o1	-5	0	-1	-5	0	-5	·
O=C1C(=O)N(CCN2CCOCC2)C(c2ccccc2)/C1=C(\O)c1ccc2c(c1)OCCO2 (configuration not stated)	-20	-12	11	-7	-1	-4	·
CC(C)(C)S(=O)(=O)N1Cc2cc(CO)ccc2[C@H]1CCO	·	·	·	·	-6	·	·
O=C(COC(=O)/C=C/c1ccccc1)NCCc1ccc(F)cc1	7	-5	·	-4	-2	-7	·
COc1ccc(N2CCN(C(=O)c3ccc(CS(=O)(=O)c4ccc(OC)cc4)o3)CC2)cc1	2	-16	1	9	-2	9	·
COc1ccc(C=CC(=O)c2ccc(OCc3ccccc3)c(OC)c2)cc1OC	·	-8	·	·	4	·	·
O=C(Nc1ccc2c(c1)CCC2)Nc1ccc(F)cc1F	-81	-111	5	-160	-3	-178	-67
CCc1ccc(CN(C)C(=O)c2cc(COc3cncc(Cl)c3)on2)cc1	·	-22	·	·	-7	·	·
CCN(CC)c1ncc(C#N)c(N)n1	-3	-4	-1	8	0	-18	·
CC1=C(C#N)C(c2cn(-c3ccccc3)nc2-c2cccs2)C(C#N)=C(C)N1	42	8	0	-30	-9	53*	-8
CCOc1ccc(C)cc1S(=O)(=O)n1cnc2ccccc21	1	0	-3	-53	-5	54*	15
O=C1CC(c2cccc([N+](=O)[O-])c2)c2cc3c(cc2N1)CCC3 (configuration not stated)	15	-20	0	2	-4	25	·
CC(C)c1nnc(NC(=O)c2nc(S(=O)(=O)Cc3ccc(F)cc3)ncc2Cl)s1	31	24	5	-152	-9	-5	·
COc1ccccc1C(CNC(=O)c1ccc(S(=O)(=O)N2CCCCC2)cc1)N(C)C (configuration not stated)	5	12	-1	15	-3	11	·
OCCCNc1ncnc2c1cnn2-c1ccc(Cl)cc1	-36	-57	-1	-135	-11	-153	-102
CC(=O)c1cccc(S(=O)(=O)Nc2ccc3nc(C)sc3c2)c1	8	41	4	-10	5	1	·
Cc1[nH]c(-c2ccc(F)cc2)cc1C(=O)N1CCN(c2cccc(Cl)c2)CC1	-12	-6	·	-1	-3	9	·
COC(=O)C1=C(C)N(Cc2cccc(C(F)(F)F)c2)C(=NCc2ccc3c(c2)OCO3)NC1CCc1ccccc1 (configuration not stated)	·	·	·	·	-5	·	·
Cn1cccc1C(=O)C(=O)Nc1cccc(Cl)c1Cl	-64	-86	-1	-185	-2	-151	-64
COc1cc(/C=N/NC(N)=O)c(Br)cc1OCC(=O)Nc1ccccc1C	2	-14	-1	1	-3	-8	·
CS(=O)(=O)Nc1ccc(C2=NN(C(=O)CCCC(=O)O)C(c3cccs3)C2)cc1 (configuration not stated)	9	-16	0	-7	-4	-14	·
CCc1ccc(C=C2SC(=S)N(CCCC(=O)Nc3ccc(C(=O)O)cc3)C2=O)cc1	·	4	·	·	-6	·	·

Source: PubChem (several laboratories)
